# Experimental data: publication PMC8360131 (Angewandte Chemie (International Ed. in English), 2021)
# Like-named read-outs stand apart in the source and are kept apart here. *1 amine or outer side, *2 acyl side, *3 side chain or, on linkers, in order; H or OH if unused. Where a SMILES comes first, the peptide text is derived from it. [ ]: non-standard residue; d: D form. The star is where a group is joined. X1 = CCC(=O)C[C@H](O)C[C@@H](C)C[C@H](N[*:1])C(=O)[*:2]; Hexenoyl(2E,4S-Me) = CC[C@H](C)/C=C/C(=O)*; Leu(3R-OH) = CC(C)[C@@H](O)[C@H](N)C(=O)O; NH((S)CH(Me)CH2NMe2) = C[C@@H](CN(C)C)N*; Pro(4S-Me) = C[C@@H]1CN[C@H](C(=O)O)C1; NH(1-CH2NMe2-cBu) = CN(C)CC1(N*)CCC1; Oxazole4CO(2-Me) = Cc1nc(C(=O)*)co1; hCha = N[C@@H](CCC1CCCCC1)C(=O)O; NMeL = CN[C@@H](CC(C)C)C(=O)O; Aib = CC(C)(N)C(=O)O; βAla = NCCC(=O)O
# Legend:
# [1] = test system: T. b. brucei bloodstream forms; assay: MitoTracker fluorescence microscopy; assay type: cell-based; conditions: 24 h treatment; 4 and 5 at 40 nM final concentration
# Outline: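 Bloodstream-form T. b. brucei (NYsm strain) were exposed to test compound for 24 h, some at 40 nM final concentration. Cells were then incubated with the mitochondrial membrane potential-dependent dye MitoTracker, co-stained with DAPI and anti-ATOM40, and examined by fluorescence microscopy with DIC imaging. Untreated parasites were stained in parallel.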
# [2] = test system: T. b. brucei bloodstream forms; assay: TMRE mitochondrial membrane potential assay; assay type: cell-based
# Outline: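 The mitochondrial membrane potential of bloodstream-form T. b. brucei (NYsm) was quantified with the potential-sensitive dye TMRE, before and after test compound treatment. TMRE fluorescence was expressed relative to control parasites. CCCP served as positive control.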
# [3] = test system: Trypanosoma cruzi (Tulahuen strain C2C4); assay: T. cruzi assay in L6 cells; assay type: cell-based; conditions: read-out: T. cruzi; intracellular
# [4] = test system: Leishmania donovani axenic amastigotes (strain MHOM/ET/67/L82); assay: L. donovani axenic amastigotes resazurin assay; assay type: cell-based
# [5] = test system: T. b. brucei 427 bloodstream forms; assay: T. b. brucei bloodstream form resazurin IC50 assay; assay type: cell-based; conditions: read-out: activity on T. b. brucei; 72 h exposure
# [6] = test system: Trypanosoma brucei; conditions: read-out: IC50 Trypanosoma brucei; cited from earlier work
# [7] = test system: Plasmodium falciparum; conditions: read-out: IC50 Plasmodium falciparum; cited from earlier work
# [8] = mice; cited from earlier work
# [9] = test system: Leishmania donovani intracellular amastigotes; assay: L. donovani intracellular amastigotes in macrophages; assay type: cell-based; conditions: read-out: L. donovani. Macrophage, mouse peritoneal macrophages
# [10] = test system: T. brucei; conditions: cited from earlier work
# [11] = test system: T. brucei; conditions: cited from earlier work; remark: listed apart in the source
# [12] = test system: bacteria, fungi, and cancer cells; conditions: cited from earlier work
# [13] = read-out: L. donovani. axenic amastigotes, range in parentheses
compound,measurement,setting,value
Cc1nc(C(=O)N2CCC[C@H]2C(=O)N[C@@H](CCC2CCCCC2)C(=O)N[C@@H](CC(C)C)C(=O)NC(C)(C)C(=O)N[C@@H](CC(C)C)C(=O)N(C)[C@@H](CC(C)C)C(=O)NC(C)(C)C(=O)NC(C)(C)C(=O)NCCC(=O)NC2(CN(C)C)CCC2)co1 [Compound 3] ({Oxazole4CO(2-Me)}-P[hCha]L[Aib]L[NMeL][Aib][Aib][βAla]-{NH(1-CH2NMe2-cBu)}),MitoTracker mitochondrial staining,[1],no changes
same,TMRE fluorescence relative to control parasites,[2],no changes
same,IC50,[3],> 2000 nM
same,IC50,[4]; [13],9260 nM
"CCC(=O)C[C@H](O)C[C@@H](C)C[C@H](NC(=O)[C@@H]1C[C@H](C)CN1C(=O)/C=C/[C@@H](C)CC)C(=O)N[C@H](C(=O)NC(C)(C)C(=O)N[C@@H](CC(C)C)C(=O)N[C@@H](CC(C)C)C(=O)NC(C)(C)C(=O)NC(C)(C)C(=O)NCCC(=O)N[C@@H](C)CN(C)C)[C@H](O)C(C)C [leucinostatin A (1 a), leucinostatin A] ({Hexenoyl(2E,4S-Me)}-[Pro(4S-Me)][X1][Leu(3R-OH)][Aib]LL[Aib][Aib][βAla]-{NH((S)CH(Me)CH2NMe2)})",IC50,[5],0.4 nM
same,IC50,[6],2.8 nM
same,TMRE fluorescence relative to control parasites,[2],concentration‐dependent decrease
same,IC50,[7],0.4 to 0.9 nM
same,ip LD50,[8],1.1 mg/kg
same,IC50,[9],9.8 nM
same,IC50,[3],23 nM
same,IC50,[4]; [13],1.05 nM
CCCCCCCCCCCCCCCCOP(=O)([O-])OCC[N+](C)(C)C [miltefosine],IC50,"[4]; Leishmania donovani, read-out: L. donovani. axenic amastigotes [nM]",483 nM
leucinostatin B [leucinostatin B (1 b)],mean duration of survival compared to untreated mice,[10]; 4×0.3 mg kg^−1 ip,slightly increased
same,mice cured,[10]; 4×0.3 mg kg^−1 ip,no mice were cured
same,mice cured,[10]; 4×1.0 mg kg^−1 ip,one of 4 mice was cured
same,mean duration of survival,"[10]; 4×1.0 mg kg^−1 ip, untreated 11.3 days",28 days
same,curative effect,[11]; 4×0.3 mg kg^−1 ip,curative effects
same,curative effect,[11]; 4×1.0 mg kg^−1 ip,curative effects
leucinostatin Y,activity compared with leucinostatin A,[12],far less active
